ChEMBL document CHEMBL1145336, “1-aryl-3-(4-pyridine-2-ylpiperazin-1-yl)propan-1-one oximes as potent dopamine D4 receptor agonists for the treatment of erectile dysfunction” (J Med Chem, 2006)

Experiments:
[1] = molecular target: T1, D(2) dopamine receptor (Homo sapiens, UniProt P14416); experiment: Displacement of [125I]PIPAT from human recombinant D2L receptor expressed in HEK293 cells
[2] = system: Rattus norvegicus; experiment: Activity against penile erection in Wistar rat at 0.3 umol/kg, sc; assay type: functional
Procedure, shortened: (§1)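 Male Wistar rats, dosed subcutaneously, were weighed and adapted to a red-lit testing room for 60 min; experiments ran between 9:00 a.m. and 3:00 p.m. Erections were counted by direct observation for 60 min after dosing. The share of animals with one or more erections was reported as incidence (percent), n = 8-30 rats.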

[3] = molecular target: T2, D(4) dopamine receptor (Homo sapiens, UniProt P21917); experiment: Activity at human recombinant D4.4 receptor expressed in HEK293 cells by FLIPR assay; assay type: functional, cell-based
T2 sequence (P21917 whole entry): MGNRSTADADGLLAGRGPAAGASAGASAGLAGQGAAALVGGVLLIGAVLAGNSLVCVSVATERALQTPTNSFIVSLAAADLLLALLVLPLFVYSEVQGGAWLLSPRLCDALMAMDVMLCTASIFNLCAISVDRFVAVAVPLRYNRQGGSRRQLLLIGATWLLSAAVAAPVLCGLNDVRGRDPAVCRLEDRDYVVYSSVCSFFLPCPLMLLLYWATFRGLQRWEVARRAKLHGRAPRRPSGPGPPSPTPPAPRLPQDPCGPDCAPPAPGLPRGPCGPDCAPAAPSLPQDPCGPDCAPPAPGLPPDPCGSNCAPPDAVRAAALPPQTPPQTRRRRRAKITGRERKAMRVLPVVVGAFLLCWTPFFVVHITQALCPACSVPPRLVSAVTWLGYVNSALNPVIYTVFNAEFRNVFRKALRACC

[4] = molecular target: T1, D(2) dopamine receptor; experiment: Agonist activity at human recombinant D2 receptor expressed in HEK293 cells by FLIPR assay; assay type: functional, cell-based
Procedure, shortened: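 Calcium flux (FLIPR) in HEK-293 cells coexpressing recombinant human D2L with chimeric Gqo5. Efficacy is the maximal response relative to 10 µM dopamine (100%). EC50 is the concentration giving half-maximal stimulation. Values are means (SEM, n ≥ 3).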

[5] = molecular target: T1, D(2) dopamine receptor; experiment: Antagonist activity at human recombinant D2 receptor expressed in HEK293 cells by FLIPR assay; assay type: functional, cell-based
[6] = molecular target: T2, D(4) dopamine receptor; experiment: Displacement of [3H]A-369508 from human recombinant D4.4 receptor expressed in HEK293 cell membrane; assay type: cell membranes
Procedure, shortened: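 Competition binding against the D4-selective agonist radioligand [3H]-A-369508, using membranes from HEK-293 cells engineered to express human D4.4. Mean values (SEM, n ≥ 4).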

[7] = system: Rattus norvegicus; experiment: Activity against penile erection in Wistar rat at 0.1 umol/kg, sc; assay type: functional
Procedure, shortened: as §1

T1 sequence (P14416 whole entry): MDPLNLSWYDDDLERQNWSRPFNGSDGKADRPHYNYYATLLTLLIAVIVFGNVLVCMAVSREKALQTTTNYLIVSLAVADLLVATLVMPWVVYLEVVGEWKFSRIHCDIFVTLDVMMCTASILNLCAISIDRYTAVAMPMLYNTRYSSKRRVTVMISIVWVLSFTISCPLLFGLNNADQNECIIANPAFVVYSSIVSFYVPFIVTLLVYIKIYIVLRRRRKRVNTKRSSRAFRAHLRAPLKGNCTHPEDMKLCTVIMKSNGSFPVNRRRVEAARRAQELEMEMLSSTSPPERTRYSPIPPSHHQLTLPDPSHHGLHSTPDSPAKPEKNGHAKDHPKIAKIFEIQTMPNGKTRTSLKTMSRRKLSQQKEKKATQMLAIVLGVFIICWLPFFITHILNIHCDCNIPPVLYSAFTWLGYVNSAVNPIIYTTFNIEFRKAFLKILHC

Ki [1]	EC50 [3]	EC50 [4]	IC50 [5]	Ki [6]	SMILES	Activity [2]	Activity [7]
168 nM	48.8 nM	> 10000 nM	> 10000 nM	14.2 nM	CO/N=C(\CCN1CCN(c2ccccn2)CC1)c1ccc(F)cc1	50%	
46.6 nM	60.2 nM	> 10000 nM	> 10000 nM	6.4 nM	CO/N=C(/CCN1CCN(c2ccccn2)CC1)c1cccc(F)c1		
60.9 nM	98 nM	> 10000 nM	> 10000 nM	11.6 nM	CO/N=C(/CCN1CCN(c2ccccn2)CC1)c1ccc(Cl)c(C)c1		
98.7 nM	88.9 nM	> 10000 nM	> 10000 nM	13.5 nM	CO/N=C(\CCN1CCN(c2ccccn2)CC1)c1cccc(Cl)c1		
68 nM	61 nM	> 10000 nM	> 10000 nM	32.1 nM	CO/N=C(/CCN1CCN(c2ccccn2)CC1)c1cccc(C)c1		
164 nM	206 nM	> 10000 nM	> 10000 nM	120 nM	CO/N=C(/c1ccc(Cl)cc1)C(CNOC)CN1CCN(c2ccccn2)CC1 (stereo not drawn)		
68.4 nM	27.6 nM	> 10000 nM	> 10000 nM	8 nM	CO/N=C(\CCN1CCN(c2ccccn2)CC1)c1cccc(C)c1		
368 nM	22.6 nM	> 10000 nM	> 10000 nM	150 nM	CO/N=C(/c1ccc(Cl)cc1)C(O)CN1CCN(c2ccccn2)CC1 (stereo not drawn)		
19.4 nM	> 10000 nM	> 10000 nM	> 10000 nM	90 nM	CO/N=C(/CCN1CCC(c2ccccn2)CC1)c1ccc(Cl)cc1		
					CN1CCc2cccc3c2[C@H]1Cc1ccc(O)c(O)c1-3 [APOMORPHINE]		85%
257 nM	81.8 nM	> 10000 nM	> 10000 nM	168 nM	CCO/N=C(\CCN1CCN(c2nccs2)CC1)c1ccccc1		
64.5 nM	542 nM	> 10000 nM	> 10000 nM	6.4 nM	CO/N=C(\CCN1CCN(c2ccccn2)CC1)c1ccc(Cl)c(Cl)c1	76%	
132 nM	37.2 nM	> 10000 nM	> 10000 nM	110 nM	CO/N=C(\CCN1CCN(c2ccccn2)CC1)c1cc(F)cc(F)c1		68%
146 nM	459 nM	> 10000 nM	> 10000 nM	346 nM	CO/N=C(/c1ccc(Cl)cc1)C(C)CN1CCN(c2ccccn2)CC1 (stereo not drawn)		
	285 nM	> 10000 nM	> 10000 nM		CO/N=C(/c1ccc(Cl)cc1)C(CN1CCN(c2ccccn2)CC1)OC (stereo not drawn)		
	175 nM	> 10000 nM	> 10000 nM		CO/N=C(\CCN1CCN(c2ccccn2)CC1)c1cc(C)cc(C)c1		
	475 nM	> 10000 nM	> 10000 nM		O/N=C(\CCN1CCN(c2ccccn2)CC1)c1ccc(Cl)cc1		
	2680 nM	> 10000 nM	> 10000 nM		CCO/N=C(\CCN1CCN(c2cccc(OC)c2)CC1)c1ccccc1		
137 nM	108 nM	> 10000 nM	> 10000 nM	27.5 nM	CO/N=C(\CCN1CCN(c2ccccn2)CC1)c1ccc(C)c(C)c1		68%
225 nM	46.7 nM	> 10000 nM	> 10000 nM	6.3 nM	CO/N=C(/CCN1CCN(c2ccccn2)CC1)c1cc(F)cc(F)c1		
995 nM	46 nM	> 10000 nM	> 10000 nM	113 nM	CO/N=C(\c1ccc(Cl)cc1)C(O)CN1CCN(c2ccccn2)CC1 (stereo not drawn)		
221 nM	13.6 nM	> 10000 nM	> 10000 nM	53.3 nM	CO/N=C(/CCN1CCN(c2ccccn2)CC1)c1ccc(F)cc1		
	135 nM	> 10000 nM	> 10000 nM		CO/N=C(\CCN1CCN(c2ccccn2)CC1)c1ccc(Cl)c(C)c1		
1820 nM	33.3 nM	> 10000 nM	> 10000 nM	130 nM	CO/N=C(/CCN1CCN(c2ccccn2)CC1)c1cccnc1		

Ki [1]	EC50 [3]	EC50 [4]	IC50 [5]	Ki [6]	SMILES	Activity [2]	Activity [7]
	164 nM	> 10000 nM	> 10000 nM		CC(C)O/N=C(\CCN1CCN(c2ccccn2)CC1)c1ccccc1		
101 nM	44.6 nM	> 10000 nM	> 10000 nM	13.9 nM	CO/N=C(\CCN1CCN(c2ccccn2)CC1)c1cccc(F)c1		
76.5 nM	333 nM	> 10000 nM	> 10000 nM	67.1 nM	CO/N=C(\CCN1CCN(c2ccccn2)CC1C)c1ccc(Cl)cc1 (stereo not drawn)		
	91 nM	> 10000 nM	> 10000 nM		CO/N=C(/CCN1CCN(c2ccccn2)CC1)c1ccc(C)c(C)c1		
172 nM	32 nM	> 10000 nM	> 10000 nM	22.8 nM	CO/N=C(\CCN1CCN(c2ccccn2)CC1)c1ccccc1		77%
	69 nM	> 10000 nM	> 10000 nM		O/N=C(/CCN1CCN(c2ncccn2)CC1)c1ccccc1		
	39.2 nM	> 10000 nM	> 10000 nM		O/N=C(\CCN1CCN(c2ncccn2)CC1)c1ccccc1		
128 nM	28.5 nM	> 10000 nM	> 10000 nM	38 nM	CCO/N=C(\CCN1CCN(c2ccccn2)CC1)c1ccccc1	55%	
	320 nM	> 10000 nM	> 10000 nM		CCCO/N=C(\CCN1CCN(c2ccccn2)CC1)c1ccccc1		
	31 nM	> 10000 nM	> 10000 nM		O/N=C(\CCN1CCN(c2ccccn2)CC1)c1ccc(F)cc1		
		> 10000 nM	> 10000 nM		Cc1cccc(C(=O)NCN2CCN(c3ccccc3C#N)CC2)c1 [PD-168,077]	79%	
	19.4 nM	> 10000 nM	> 10000 nM		O/N=C(\CCN1CCN(c2ccccn2)CC1)c1cc(F)cc(F)c1		
25.3 nM	195 nM	> 10000 nM	> 10000 nM	134 nM	CO/N=C(\CCN1CCC(c2ccccn2)CC1)c1ccc(Cl)cc1		
	34.5 nM	> 10000 nM	> 10000 nM		COC(CN1CCN(c2ccccn2)CC1)/C(=N\O)c1cccc(C)c1 (stereo not drawn)		
2530 nM	43.8 nM	> 10000 nM	> 10000 nM	2050 nM	CO/N=C(\CN1CCN(c2ccccn2)CC1)c1ccc(F)cc1	77%	
	296 nM	> 10000 nM	> 10000 nM		CO/N=C(/CCN1CCN(c2ccccn2)CC1)c1ccc(Cl)cc1Cl		
	48.7 nM	> 10000 nM	> 10000 nM		CCO/N=C(\CCN1CCN(c2ccccc2C#N)CC1)c1ccccc1		
140 nM	33 nM	> 10000 nM	> 10000 nM	88 nM	N#CCO/N=C(\CCN1CCN(c2ccccn2)CC1)c1ccccc1		
	95 nM	> 10000 nM	> 10000 nM		CO/N=C(/CCN1CCN(c2ccccn2)CC1)c1ccc(F)c(Cl)c1		
	> 10000 nM	> 10000 nM	> 10000 nM		CCO/N=C(\CCN1CCN(c2ccc(OC)cc2)CC1)c1ccccc1		
	139 nM	> 10000 nM	> 10000 nM		CCO/N=C(\CCN1CCN(c2ncccc2C#N)CC1)c1ccccc1		
125 nM	27.5 nM	> 10000 nM	> 10000 nM	20.1 nM	CO/N=C(/CCN1CCN(c2ccccn2)CC1)c1cccc(C#N)c1		
112 nM	74 nM	> 10000 nM	> 10000 nM	11.4 nM	CO/N=C(\CCN1CCN(c2ccccn2)CC1)c1ccccc1C		
	253 nM	> 10000 nM	> 10000 nM		CCO/N=C(\CCN1CCN(c2ncccc2C)CC1)c1ccccc1		
